# Screens (PubChem BioAssay)
# LMPTP inh: LMPTP (human) inhibition. inhibition, % at 20 µM. P24666. actives 0.22% (n = 360,000). recombinant LMPTP-A, OMFP fluorogenic substrate, fluorescence intensity. AID 651560;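 active = compounds that cut the enzyme signal by at least half of the control window in the single-dose screen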
#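 test system = LMPTP-A | amount = 0.625 nM LMPTP-A final | reagent = fluorogenic phosphatase substrate OMFP at 400 µM final | incubation = 50 min at room temperature | benchmarks = no-enzyme low control, uninhibited high control | medium = Bis-Tris pH 6.0, DTT, detergent | signal = fluorescence intensity of OMFP turnover product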
# Scp-1 inhibitor: inhibitors of human Scp-1 phosphatase | Q9GZU7 | Recombinant Scp1, phosphopeptide, malachite green phosphate absorbance | inhibition, % at 20 µM | actives 0.88% (n = 340,000) | AID 493091;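 active = inhibition above about 50% at 20 µM, limit read from the data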
#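 Test system: SCP-1 phosphatase catalytic domain, residues 76-261; measured by: colorimetric phosphate reagent with accelerator and stabiliser, absorbance at 630 nm; timing: enzyme reaction 45 min at room temperature, colour 5 min, stabilisation 30 min; also added: Phosphorylated 17-residue peptide substrate; compound dosing: one concentration, 20 µM, with 1.0% DMSO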
# DNMT1 block: DNMT1 (human) enzyme inhibition; inhibition (reported as % activation of signal), % at 10 µM; actives 0.83% (n = 360,000); DNMT1 molecular beacon, Hinp1I cleavage, fluorescence; in the data active = inhibition above about 50%
# SUMO1-SIM PPI: alters human SUMO1 binding to SIM partners | P63165 | SUMO1 binding to a labelled peptide, TR-FRET, 1 h | inhibition, % at 20 µM | actives 0.33% (n = 360,000) | AID 602429; in the data active = inhibition above about 37%
# STEP inh: blocks human striatal-enriched tyrosine phosphatase. AID 588621. actives 0.25% (n = 360,000). inhibition, % at 20 µM. recombinant STEP, OMFP fluorogenic substrate, fluorescence. P54829;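 active = inhibition at 20 µM, scaled per plate between control wells, above about 37%, limit read from the data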
#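 material = STEP tyrosine phosphatase | reagent = fluorogenic phosphatase substrate OMFP at 25 µM final | doses = single compound dose of 20 µM, 1% DMSO final | schedule = 20 min reaction, room temperature, in the dark | measured by = fluorescence, 480/540 nm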
# F508del corr: CFTR F508del correction in bronchial cells; CFBE cells, YFP halide quenching; stimulated with forskolin plus potentiator P3; % fluorescence drop versus neutral controls; activity (quench increase), % at 7.58 µM; actives 0.36% (n = 350,000); AID 720511;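 active = mean added fluorescence quench of at least 8% versus neutral control, with both replicates also reaching 8%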;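 also: cells transiently co-express mutant CFTR-F508del with the halide-sensitive YFP; corrector assay measuring rescue of mutant channel to the surface after 24 h compound exposure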
# Scp1 confirm: Scp-1 (human) inhibition, single-dose confirmed; actives 61% (n = 2,500); shares compounds with Scp-1 inhibitor; recombinant SCP-1 catalytic domain, phosphate release, malachite green absorbance; inhibition, % at 20 µM
# Scp-1 MG ctr: colorimetric interference in Scp-1 counter-screen; AID 540313; shares compounds with Scp-1 inhibitor; apparent inhibition (interference), % at 20 µM; 2,500 tested, under 10 active; Colorimetric interference counterscreen, malachite green absorbance 630 nm;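 also: compounds added after enzyme reaction finished so only phosphate colour detection is probed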
# Scp-1 Tm shift: validation of human Scp-1 inhibitors by thermal shift binding; Recombinant SCP1, Sypro Orange thermal shift Tm; thermal shift relative to vanadate control, % at 40 µM; actives 25% (n = 1,500); shares compounds with Scp-1 inhibitor; AID 540329;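 active = substances whose mean melting-temperature shift, as a percentage of the reference inhibitor's shift, reaches about 5.3%, limit read from the data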
# DNMT1 interf DR: counter-screen for DNMT1 inhibitors: spectral interference, dose response. shares compounds with DNMT1 block. molecular beacon fluorescence. IC50, µM. 200 tested, under 10 active. AID 602382; call rule not given here
# DNMT1 inh conf: confirmation of human DNMT1 inhibitors; actives 8% (n = 2,300); DNMT1 molecular beacon HinP1I cleavage, fluorescence; inhibition, % at 10 µM; shares compounds with DNMT1 block; AID 602385;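 active = average inhibition of at least 30% in the single-concentration confirmation test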
# DNMT1 interf: counter-screen for DNMT1 inhibitors: spectral interference; AID 602387; shares compounds with DNMT1 block; activation (fluorescence interference), % at 10 µM; actives 1% (n = 2,300); DNMT1 molecular beacon spectral interference counterscreen, fluorescence 485/520;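 active = activation of at least 30% at 10 µM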;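 also: DNMT1 catalytic domain with a HinP1I cleavage step and a FAM/dabcyl DNA beacon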
# Hits are given with their value; . = inactive; / = no result shown. In the library only some 1.6% were active in any assay of this set; here they are far more common.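 The calls were made as follows, unless noted: active = inhibition of at least 30% at 20 µM; inactive = the rest.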
SMILES,LMPTP inh,Scp-1 inhibitor,DNMT1 block,SUMO1-SIM PPI,STEP inh,F508del corr,Scp1 confirm,Scp-1 MG ctr,Scp-1 Tm shift,DNMT1 inh conf,DNMT1 interf,others
Cc1ccccc1-c1ccc(=O)n(CC(=O)Nc2ccc(S(=O)(=O)N(C)C)cc2)n1,.,.,.,.,.,.,/,/,/,/,/,
CCN(CC)S(=O)(=O)c1cc(NC(=O)C2CC(=O)N(Cc3ccccc3)C2)ccc1Cl (stereo not drawn),.,.,.,.,.,.,.,.,/,/,/,
O=C(CCCN1C(=O)/C(=C\c2ccccc2)SC1=S)Nc1ccc(O)cc1C(=O)O,.,.,.,.,.,.,/,/,/,/,/,
COCCCNC(=O)[C@@]1(C)c2ccccc2C(=O)N(Cc2cc(F)cc(C(F)(F)F)c2)[C@H]1c1ccc(CO)cc1,/,/,/,/,/,.,/,/,/,/,/,
CO[C@@H]1CN(C)C(=O)c2cc(NS(=O)(=O)c3ccc(C)cc3)ccc2OC[C@@H](C)N(C)C[C@@H]1C,/,/,/,/,/,.,/,/,/,/,/,
Cc1ccc(NC(=O)CN2C(=O)N/C(=C\c3cccn3-c3cccc(C(=O)O)c3)C2=O)cc1,.,66.8,91.2,.,.,/,54.7,.,6.2,59.7,.,DNMT1 interf DR=.
CC(C)NC(=O)N(C)C[C@@H]1Oc2ccc(NS(=O)(=O)c3cn(C)cn3)cc2C(=O)N([C@H](C)CO)C[C@@H]1C,/,/,/,/,/,.,/,/,/,/,/,
CCN1/C(=C/c2ccc3cccc(C)c3[n+]2CC)Sc2ccccc21,.,.,.,.,.,/,/,/,/,/,/,
O=C(O)/C(=C/c1ccco1)NC(=O)c1ccccc1,.,75,67,.,.,/,42,.,.,.,.,
Cc1cc(C(=O)O)ccc1-c1ccc(/C=C2\NC(=O)N(Cc3ccc(F)cc3)C2=O)o1,.,72.6,64.0,.,.,.,65.1,.,9.4,.,.,
Cc1cc(/C=N/NC(=O)c2cccc(N(C)C)c2)c(C)n1-c1cc(C(=O)O)cc(C(=O)O)c1,.,66.1,80.8,.,.,.,53.2,.,7.5,.,.,
Cc1cccc(N2CCN(C(=O)CCS(=O)(=O)c3ccc(Br)cc3)CC2C)c1 (stereo not drawn),.,83.9,70.4,.,.,.,73.7,.,.,.,.,
O=C(NCc1cccc(CNC(=O)C(=O)NCc2ccco2)c1)C(=O)NCc1ccco1,55.9,91.5,91.1,.,.,/,64.8,.,.,.,.,
Cc1c(C(=O)O)cccc1-c1ccc(/C=N/n2cnnc2)o1,.,67.5,58.5,.,.,.,37.5,.,.,.,.,
CCc1ccc(C(C)NC(=O)Cn2cnc3c(=O)n(C)c(=O)n(C)c32)cc1 (stereo not drawn),.,.,.,.,.,/,.,.,/,/,/,
Cc1ccc(Cl)cc1N1CCN(C(=O)CN(c2ccccc2)S(=O)(=O)N(C)C)CC1,.,67.5,65.3,.,.,.,70.1,.,.,.,.,
Cn1c(N)c(C(=O)COC(=O)c2cc(-c3ccco3)nc3ccccc23)c(=O)n(C)c1=O,62,73,110,.,.,.,67,.,15,31,.,DNMT1 interf DR=.
Cc1ccc(C(=O)O)cc1-c1ccc(C=C2C(=O)c3ccccc3C2=O)o1,.,79.3,72.5,.,41.8,.,46.9,.,12.1,.,.,
O=C(CNC(=O)c1cccc(OC(F)F)c1)OCc1cc(=O)n2cc(Br)ccc2n1,.,61,108,.,.,/,58,.,.,.,.,
